Laboratory results as given in PMC2924166 (Proteins, 2009).

Legend:
Type in all cases: binding
[1] = Calcium affinity of fluorescent indicator dyes; settings: higher affinity for calcium
[2] = Equilibrium calcium titration of CaM, sites III and IV; settings: pH 7.4, 22°C
WT CaM1–148 = WT CaM1–148 (Rattus norvegicus, UniProt P0DP29); assay: Fluorescence anisotropy titration of Fl-CaMKIIp with WT CaM1–148
[3] = Equilibrium calcium titration of CaM, sites I and II; settings: pH 7.4, 22°C
Method in brief: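 Recombinant CaM constructs (1–148, 1–80) at 2 μM were used alone or with 10 μM CaMKII CaM-binding-domain peptide (residues 290–309, 1:5). CaCl2 was titrated to 1 nM–0.01 M. Phe fluorescence was read at ex 250/em 280 nm. Free Ca2+ came from 0.1 μM Oregon Green, or XRhod5F with peptide. Runs were done ≥3 times, normalized, and fit by nonlinear least squares to ΔG1, ΔG2.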

[4] = peptide equivalent 0, 2 μM CaM, 50 mM HEPES, 100 mM KCl, 1 mM MgCl2, 0.05 mM EGTA, 5 mM NTA, Oregon Green, repeated at least three times

XRhod5F
lower Kd for calcium versus Oregon Green [1]: ~ 20 fold

CaM76–148: C-domain fragment of calmodulin, residues 76–148
ΔG1 of calcium binding, sites III and IV [2, 4]: -5.45 ± 0.51 kcal/mol | ΔGc, sites III and IV ([2]; peptide equivalent 0): -4.57 ± 1.15 kcal/mol | ΔGc, sites III and IV ([2]; peptide equivalent 5 (CaMKIIp)): -2.81 ± 0.47 kcal/mol

CC[C@H](C)[C@H](NC(=O)[C@H](C)NC(=O)CNC(=O)[C@H](CCCCN)NC(=O)[C@H](CC(C)C)NC(=O)[C@H](CCCCN)NC(=O)[C@H](CCCNC(=N)N)NC(=O)[C@H](CCCNC(=N)N)NC(=O)[C@H](C)NC(=O)[C@H](CC(N)=O)NC(=O)[C@H](Cc1ccccc1)NC(=O)[C@H](CCCCN)NC(=O)[C@H](CCCCN)NC(=O)[C@@H](N)CC(C)C)C(=O)N[C@@H](CC(C)C)C(=O)N[C@H](C(=O)N[C@H](C(=O)N[C@@H](CCSC)C(=O)N[C@@H](CC(C)C)C(=O)N[C@@H](C)C(=O)O)[C@@H](C)O)[C@@H](C)O [CaMKIIp]
level of saturation of CaMKIIp by CaM1–148 (WT CaM1–148; 10 μM CaM1–148, 23 nM calcium): less than 10% | level of saturation of CaMKIIp by CaM1–148 (WT CaM1–148; 10 μM CaM1–148, 311 nM calcium): more than 95% | Kd (WT CaM1–148; Kd of (Ca^2+)4-CaM1–148 for Fl-CaMKIIp, 10 mM CaCl2, stoichiometric range, upper limit): ≤ 10 nM | concentration of apo CaM-CaMKIIp in presence of 5 eq. CaMKIIp (WT CaM1–148; apo, 2 μM CaM, 10 μM CaMKIIp): ≤ 10%

CaM1–80: N-domain fragment of calmodulin, residues 1–80
ΔG1 of calcium binding, sites I and II [3, 4]: -5.92 ± 0.38 kcal/mol | ΔGc, sites I and II ([3]; peptide equivalent 0): -1.73 ± 0.68 kcal/mol | ΔGc, sites I and II ([3]; peptide equivalent 5 (CaMKIIp)): -3.38 ± 1.18 kcal/mol
